Active and inactive are the calls of the source. The calls are words filed in the database; no cut-off is given here.
Tests used:
Trypanosoma cruzi [1] = experiment: Antitrypanosomal activity against Trypanosoma cruzi Y trypomastigote forms infected in monkey LLC-MK2 cells assessed as reduction in parasite viability after 24 hrs by resazurin assay; assay type: functional, cell-based; settings: LLC-MK2, 24 h
In short: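 Y-strain trypomastigotes from LLC-MK2 cultures seeded at 1×10^6/well in RPMI-1640. Compounds up to 150 μM, 24 h at 37 °C, 5% CO2. Viability by resazurin (0.011% in PBS), read at 570 nm against drug-free and cell-free wells; 0.5% DMSO control. IC50 by sigmoidal dose-response curve fitting.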

Leishmania infantum [2] = experiment: Antileishmanial activity against Leishmania infantum MHOM/BR/1972/LD promastigote forms […] assessed as reduction in parasite viability after 48 hrs by MTT assay; assay type: functional
In short: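 Late-growth-phase promastigotes (passage 5) seeded at 1×10^6/well in M-199. Compounds dissolved in DMSO, tested up to 100 μM, 48 h at 24 °C. Viability by MTT, OD 570 nm, against drug-free (100%) and cell-free blank wells; 0.5% DMSO control. IC50 from sigmoidal dose-response curves; ≥2 independent assays.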

Leishmania infantum [3] = experiment: Antileishmanial activity against Leishmania infantum MHOM/BR/1972/LD amastigote forms infected in BALB/c mouse peritoneal macrophages assessed as reduction in parasite viability after 120 hrs by giemsa staining based light microscopy; assay type: functional
In short: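 BALB/c peritoneal macrophages seeded at 1×10^5/well for 24 h, then infected with hamster spleen-derived amastigotes (1:10 macrophage:amastigote, 24 h, 37 °C, 5% CO2). Compound exposure for 120 h, highest 100 μM. Cells MeOH-fixed and Giemsa-stained; infected macrophages counted out of 400 cells. IC50 from sigmoidal dose-response; at least two independent assays.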

[4] = Cytotoxicity against mouse NCTC-929 cells assessed as decrease in cell viability after 48 hrs by MTT assay; assay type: toxicity
In short: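 NCTC clone 929 murine cells seeded at 6×10^4/well. Compound up to 150 μM for 48 h at 37 °C, 5% CO2. Viability read by MTT. CC50 from sigmoidal dose-response; mean of at least two independent experiments.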

[5] = Selectivity index, ratio of CC50 for mouse NCTC-929 cells to IC50 for Trypanosoma cruzi Y trypomastigote form infected in monkey LLC-MK2 cells; assay type: functional
Trypanosoma cruzi [6] = experiment: Potency index, ratio of benznidazole IC50 to compound IC50 for Trypanosoma cruzi Y trypomastigote forms infected in monkey LLC-MK2 cells; assay type: functional
[7] = Selectivity index, ratio of CC50 for mouse NCTC-929 cells to IC50 for Leishmania infantum MHOM/BR/1972/LD amastigote forms infected in BALB/c mouse macrophages; assay type: functional
Leishmania infantum [8] = experiment: Induction of plasma membrane permeability in Leishmania infantum MHOM/BR/1972/LD promastigote form assessed as increase in fluorescence intensity at 34 uM measured every 20 mins for 60 mins by SYTOX green dye based fluorimetric assay relative to control; assay type: functional
In short: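 Late-growth-phase promastigotes (passage 7) washed in PBS, seeded at 2×10^6/well and loaded with 1 μM SYTOX Green for 15 min at 24 °C. Compound added; fluorescence (ex 485/em 520 nm) read every 20 min over 60 min. 0.1% Triton X-100 defined maximal permeabilization. Background, DMSO, untreated and cell-free controls included. Triplicates.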

Splenocyte = experiment: Antiinflammatory activity in splenocytes (unknown origin) assessed as decrease in MCP1 release at 15 uM after 48 hrs by flow cytometric analysis; assay type: functional, cell-based
Leishmania infantum [9] = experiment: Induction of mitochondrial membrane potential loss in Leishmania infantum MHOM/BR/1972/LD promastigote form at 34 uM incubated for 60 mins by rhodamine-123 dye based fluorimetric assay; assay type: functional
In short: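 Promastigotes (2×10^6/mL) in HBSS-glucose exposed to compound for 60 min at 25 °C. Rhodamine-123 (0.3 μg/mL) then added, cells washed and resuspended in HBSS-Glc, and fluorescence read at ex 485/em 520 nm. Sodium azide 10 mM as positive control; background, DMSO and untreated controls included. Triplicates.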

Leishmania infantum [10] = experiment: Induction of ROS generation in Leishmania infantum MHOM/BR/1972/LD promastigote form at 34 uM incubated for […] by H2DCF-DA probe based fluorimetric assay relative to untreated control; assay type: functional
In short: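 Promastigotes (2×10^6/well) washed in HBSS and exposed to compound for 60 min. H2DCFDA (5 μM) then added for 15 min. Fluorescence read at ex 485/em 520 nm. Sodium azide 10 mM as positive control; background, DMSO, untreated and cell-free controls included. Triplicates.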

Peritoneal macrophage [11] = experiment: Antiinflammatory activity in BALB/c mouse peritoneal macrophages co-cultivated with splenocytes assessed as decrease in INF-gamma release at 15 uM after 48 hrs by flow cytometric analysis; assay type: functional
In short: (§1)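 Peritoneal macrophages from BALB/c mice seeded at 1.5×10^5 cells/well; after 24 h, infected where applicable with L. infantum spleen-derived amastigotes at 1:10 (macrophage:amastigote). After 24 h, cocultured where applicable with splenocytes at 6:1. Compound added for 48 h. Supernatant cytokines quantified with an inflammatory cytometric bead array by flow cytometry. Sham-treated infected macrophages served as reference.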

Peritoneal macrophage [12] = experiment: Antiinflammatory activity in BALB/c mouse peritoneal macrophages infected with Leishmania infantum MHOM/BR/1972/LD amastigote form cocultivated with splenocytes assessed as decrease in INF-gamma release at 15 uM after 48 hrs by flow cytometric analysis; assay type: functional; in short: as §1

| Compound | IC50 (Trypanosoma cruzi [1]) | IC50 (Leishmania infantum [2]) | IC50 (Leishmania infantum [3]) | CC50 at 48 h [4] | Ratio CC50/IC50 [5] | Ratio IC50 (Trypanosoma cruzi [6]) | Ratio CC50/IC50 [7] | Activity (Leishmania infantum [8]) | Activity (Splenocyte) | Activity (Leishmania infantum [9]) | Activity (Leishmania infantum [10]) | Activity (Peritoneal macrophage [11]) | Activity (Peritoneal macrophage [12]) |
| --- | --- | --- | --- | --- | --- | --- | --- | --- | --- | --- | --- | --- | --- |
| CCCC(=O)OCCCC[C@H]1C[C@H]2CC[C@H]3C[C@@H](C)[NH+]=C(N1)N23.F[B-](F)(F)F | 49 µM | > 100 µM | > 100 µM | > 150 µM | >2 | – | – | – | – | – | – | – | – |
| C[C@@H]1CCC[C@]2(CCN3CC[C@]4(CCC[C@@H](C)O4)NC3=N2)O1 | > 100 µM | > 100 µM | > 100 µM | > 150 µM | – | – | – | – | – | – | – | – | – |
| CCCCCCCCCCCC(=O)OCCCC[C@H]1C[C@H]2CC[C@H]3C[C@@H](C)[NH+]=C(N1)N23.F[B-](F)(F)F | 4 µM | 48 µM | > 100 µM | 57 µM | 19 | 4 | – | – | – | – | – | – | – |
| C1CC[C@]2(C[C@H]3CC[C@H]4C[C@@]5(CCCCO5)[NH+]=C(N2)N34)OC1.F[B-](F)(F)F | > 100 µM | > 100 µM | 8 µM | > 150 µM | – | – | >19 | – | – | – | – | – | – |
| CCCCCCCCC[C@@H]1C[C@@H]2CC[C@H]3C(C(=O)O)[C@@H](C)N=C(N1)N23.O=C(O)C(F)(F)F (single isomer, unassigned; 15) | 79 µM | 57 µM | 24 µM | 70 µM | 0.9 | – | 3 | – | – | – | – | – | – |
| CCCCCCCCCC(=O)OCCCC[C@H]1C[C@H]2CC[C@H]3C[C@@H](C)[NH+]=C(N1)N23.F[B-](F)(F)F | 4 µM | 59 µM | > 100 µM | 84 µM | 28 | 4 | – | – | – | – | – | – | – |
| CC(C)=CCC/C(C)=C/CNC(=N)N.Cl | 35 µM | 9 µM | 19 µM | 116 µM | 3 | – | 6 | – | – | – | – | – | – |
| C=CCOC(=O)C1=C(CCCCC[C@@H](C)O[Si](C(C)(C)C)(C(C)(C)C)C(C)(C)C)NC2=[N+]3[C@H](CC[C@@H]13)C[C@H](C)N2.CC(=O)[O-] | 0.9 µM | > 100 µM | 0.8 µM | 2 µM | 2 | 17 | 3 | – | – | – | – | – | – |
| CCCCCCCC(=O)OCCCC[C@H]1C[C@H]2CC[C@H]3C[C@@H](C)[NH+]=C(N1)N23.F[B-](F)(F)F | 8 µM | 53 µM | > 100 µM | 100 µM | 12 | – | – | – | – | – | – | – | – |
| CC(=O)OCCCC[C@H]1C[C@H]2CC[C@H]3C[C@@H](C)[NH+]=C(N1)N23.F[B-](F)(F)F | 88 µM | > 100 µM | > 100 µM | > 150 µM | >2 | – | – | – | – | – | – | – | – |
| C[C@@H]1C[C@@H]2CC[C@@H]3C[C@H](CCCCO)NC(=N1)N32 | > 100 µM | > 100 µM | > 100 µM | > 150 µM | – | – | – | – | – | – | – | – | – |
| CCCCCCCCCc1cc(CCCO)nc(N)n1 | 8 µM | 42 µM | 5 µM | 42 µM | 5 | – | 8 | – | – | – | – | – | – |
| CCCCCCCCC[C@@H]1C[C@@H]2CC[C@H]3C(C(=O)O)[C@@H](C)N=C(N1)N23 (single isomer, unassigned; 16) | 69 µM | 47 µM | > 100 µM | 60 µM | 0.9 | – | – | – | – | – | – | – | – |
| F[B-](F)(F)F.c1ccc([C@@H]2C[C@@H]3CC[C@@H]4C[C@H](c5ccccc5)NC(=[NH+]2)N43)cc1 | 9 µM | 34 µM | 2 µM | 45 µM | 5 | – | 20 | 10% | Active | 70% | 60% | Active | Active |
| O=C(Cn1ccnc1[N+](=O)[O-])NCc1ccccc1 [BENZNIDAZOLE] | 16 µM | – | – | > 150 µM | >9 | – | – | – | – | – | – | – | – |
| C[C@H](O)CCCCC[C@@H]1C[C@H]2CC[C@H]3C[C@@H](C)NC(=[NH+]1)N23.F[B-](F)(F)F | > 100 µM | > 100 µM | 49 µM | > 150 µM | – | – | >3 | – | – | – | – | – | – |
| CCCCCCCCCCCCCCCCOP(=O)([O-])OCC[N+](C)(C)C [MILTEFOSINE] | – | – | 17 µM | 122 µM | – | – | 7 | – | – | – | – | – | – |
| C[C@@H]1C[C@@H]2CC[C@@H]3C[C@H](CCCCO[Si](C(C)(C)C)(C(C)(C)C)C(C)(C)C)NC(=[NH+]1)N32.F[B-](F)(F)F | 4 µM | 7 µM | 18 µM | 65 µM | 16 | – | 4 | – | – | – | – | – | – |
| CCCCCC(=O)OCCCC[C@H]1C[C@H]2CC[C@H]3C[C@@H](C)[NH+]=C(N1)N23.F[B-](F)(F)F | 22 µM | 109 µM | > 100 µM | > 150 µM | >7 | – | – | – | – | – | – | – | – |

Reference: ChEMBL document CHEMBL3868592, “Analogues of Marine Guanidine Alkaloids Are in Vitro Effective against Trypanosoma cruzi and Selectively Eliminate Leishmania (L.) infantum Intracellular Amastigotes” (J Nat Prod, 2016)
